M1 antag: antagonists of rat M1 muscarinic receptor; 64,000 compounds, 3.4% hits; AID 628, 2007; B-score at 10 µM; Muscarinic acetylcholine receptor M1 (Rattus norvegicus), P08482; CHO-M1 cells, Fluo-4 calcium, ACh EC80 antagonist mode; hits give low values;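 active means calcium fluorescence response, raw or row-and-column corrected B-score, differing from the plate sample mean either way at a set confidence level, mostly lower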
M1 ag: M1 muscarinic receptor agonists, primary screen, CHO-M1 cells, Fluo-4 calcium, agonist mode. Muscarinic acetylcholine receptor M1. Fluo-4 calcium fluorescence; hits give high values. B-score at 10 µM. 64,000 compounds, 3% hits. AID 626, 2007;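 active means fluorescence rise, raw or as B-score row- and column-corrected plate score, outside the 99.7% band of its plate's samples, either direction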
D1 allo mod: D1 CRE-luciferase signal change, two-sided – cell-based, HEK293 D1, dopamine EC30, D1 allosteric modulator project, primary screen | D(1A) dopamine receptor (Homo sapiens), P21728 | dopamine EC30 potentiation; actives deviate in either direction | B-score at 10 µM | 58,000 compounds, 5.9% hits;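 active means luminescence count or its row- and column-corrected plate score outside the 99.7% band of the plate's sample wells, on either side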
Target sequence (P21728 whole entry, looked up): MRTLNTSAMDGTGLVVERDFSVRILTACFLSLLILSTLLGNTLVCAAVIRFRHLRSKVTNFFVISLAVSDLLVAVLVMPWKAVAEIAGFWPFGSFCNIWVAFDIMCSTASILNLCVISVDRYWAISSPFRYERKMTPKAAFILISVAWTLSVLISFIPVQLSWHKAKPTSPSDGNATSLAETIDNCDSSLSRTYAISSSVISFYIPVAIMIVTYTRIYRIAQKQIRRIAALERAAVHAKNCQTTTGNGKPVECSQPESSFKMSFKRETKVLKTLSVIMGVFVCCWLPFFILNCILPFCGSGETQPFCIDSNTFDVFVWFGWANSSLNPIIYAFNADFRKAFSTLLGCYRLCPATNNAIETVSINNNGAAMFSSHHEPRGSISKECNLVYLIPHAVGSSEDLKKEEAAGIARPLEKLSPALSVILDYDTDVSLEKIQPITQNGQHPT
hDAT+cocaine: changed hDAT dopamine uptake under cocaine IC80, either direction, primary screen, cocaine antagonist project, cell-based, LLC-PK1 hDAT, [14C]-dopamine uptake, MLSMR; Sodium-dependent dopamine transporter (Homo sapiens), Q01959; LLC-PK1 hDAT cells, [14C]-dopamine uptake with cocaine IC80; actives deviate in either direction; B-score at 10 µM; 110,000 compounds, 1.3% hits; AID 449768, 2010;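 active means Z score or B-score, a plate-position-corrected score, falls beyond the plate's 99.7% confidence bounds, in either direction; inactive means both scores lie inside the 99.7% bounds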;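 further: scored against the spread of the other compound wells on the same plate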
Jurkat viability: cytotoxicity toward Jurkat T cells, primary screen, cytotoxicity control, cell-based, Jurkat E6.1, 60K MLSMR library; Jurkat E6.1 viability, ATP luminescence, 48 h; inhibition, % at 4 µM; 56,000 compounds, 1.2% hits; AID 463, 2006;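 active means inhibition above the mean inhibition of all tested compounds plus 3 SD, cut at about 28% in these data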
HEK293 NFkB inh: inhibitors of PMA/ionomycin-induced NF-kB reporter, primary screen, antigen receptor NF-kB inhibitor project, cell-based, HEK-293 luciferase reporter, luminescence; HEK-293 NF-kB luciferase reporter; inhibition, % at 3 µM; 62,000 compounds, 0.21% hits;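 active means inhibition above the mean of all tested compounds plus 3 SD, cut at about 40% in these data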;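 further: 0% = stimulated DMSO wells and 100% = 10 µM reference inhibitor 5653914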
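System – HEK-293 cells with stable firefly luciferase reporter driven by four HIV NF-kB elements · Doses – one dose, 3 µM · Schedule – 1 h compound pre-incubation, 16 h PMA/ionomycin at 37 °C · Technique – luminescence from luciferase substrate reagent · Measure – percent inhibition normalized per plate to DMSO and reference-inhibitor controls · Replicates – tested once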
M1 ag confirm: rat M1 muscarinic receptor agonists, confirmation, CHO-M1 cells, Fluo-4 calcium, duplicate retest; 1,700 compounds, 19% hits; fluorescence change (max-min) at 10 µM; Fluo-4 calcium fluorescence, agonist mode; actives lie on both sides; shares compounds with M1 ag;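 active means fluorescence change differs from the solvent-only DMSO control mean at a set confidence level in both duplicate runs; inconclusive means differs from solvent-only control mean in just one of two runs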;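 further: an EC20 dose of acetylcholine follows compound addition during the same imaging run; raw fluorescence intensity difference in instrument units with no normalization to controls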
M4 ag counter: agonist activity at rat M4 receptor, confirmation, counter-screen for M1 allosteric modulator project, cell-based, agonist mode; CHO M4/Gqi5 cells, Fluo-4 calcium fluorescence; actives lie on both sides; 1,700 compounds, 9% hits; AID 1741, 2009; fluorescence change (max-min) at 10 µM; shares compounds with M1 ag;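 active means fluorescence change differing from the plate's solvent-only control wells at 99.7% confidence in both duplicates, whether higher or lower; inconclusive means differs from solvent controls in only one of two duplicates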
* hit, by the source's call; ? = inconclusive; nt = no result given. Shown are actives, neighbours in structure and some others; about 7.6% of the full set was active somewhere.

SMILES | M1 antag | M1 ag | D1 allo mod | hDAT+cocaine | Jurkat viability | HEK293 NFkB inh | M1 ag confirm | M4 ag counter
O=C(/C=C/c1cccs1)c1cc(F)ccc1OC(=O)N1CCOCC1 | nt | nt | nt | 1.3 | nt | nt | nt | nt
Cc1onc(-c2ccccc2Cl)c1C(=O)Nc1cccc(-c2nc3ncccn3c2C)c1 | -2.3* | 3.3* | -1.5 | 1.4 | nt | 13 | ? | -61
COc1ccc(CCN2C(=O)c3[nH]nc(-c4ccccc4O)c3C2c2ccccc2)cc1OC (stereo not drawn) | 0.9 | 0.56 | 0.61 | 0.35 | 9 | 3 | nt | nt
COC(=O)c1ccc(C2=NOC(C)(c3nnc(-c4cccc(Cl)c4)o3)C2)cc1 (stereo not drawn) | nt | nt | nt | 0.17 | nt | nt | nt | nt
CC1(C)Cc2nc3sc4c(N(CCO)CCO)ncnc4c3cc2CO1 | 0.006 | 2.8* | nt | 0.37 | nt | nt | ? | -46
Cc1c(NC(=O)c2ccc(COc3ccc4ccccc4c3)o2)c(=O)n(-c2ccccc2)n1C | 0.026 | -2.8* | -0.5 | 0.76 | 17 | 10 | -14 | -52
O=C(OCCNC(=O)c1ccc2ccccc2n1)c1cccnc1 | 0.1 | 3.2* | nt | 0.053 | nt | nt | ? | -48
Cc1sc2nc(CSc3nc4ccccc4c(=O)n3CCCN3CCOCC3)[nH]c(=O)c2c1C | -0.025 | 11* | 0.37 | 0.27 | 2 | 12 | -2.2 | -41
Cc1nc2ncnn2c(C)c1CCC(=O)NCCCN1CCN(c2cccc(Cl)c2)CC1 | -1.1 | 2.6* | -1.1 | 0.85 | 5 | 11 | ? | -36
COc1ccc(C(=O)/C=C/N(C)C)cc1 | nt | nt | nt | 0.99 | nt | nt | nt | nt
Cc1ccc(C2C(C#N)=C(N)SC(N)=C2C#N)c(C)c1 | -0.03 | 11* | -1.3 | 0.083 | 2 | 6 | -15 | -49
CCOC(=O)C1=C(O)CSC1=Nc1ccc(Cl)cc1 | 1.3 | 3.8* | 1 | -1.2 | -3 | 12 | ? | ?
COc1cccc(C2C=C(c3cccs3)Nc3ncnn32)c1OC (stereo not drawn) | -0.14 | 8.1* | -0.42 | -0.36 | -18 | 16 | 42 | 39
COc1ccc(N(CC(=O)Nc2cc(C)ccc2OC)S(=O)(=O)c2c(C)noc2C)cc1 | -0.4 | 2.2 | nt | -1.4 | 20 | 6 | nt | nt
O=C(CN(Cc1ccccc1Cl)C(=O)Cn1nnc(-c2cccs2)n1)NCC1CCCO1 (stereo not drawn) | -1.3 | 7.7* | nt | 0.14 | -1 | 13 | -12 | -15
COC(=O)c1c(NC(=O)CN2CCN(c3ccccc3)CC2)c2c(C)cccc2n1C | 0.36 | 4.5* | -0.1 | 0.47 | 0 | 18 | -25* | ?
O=S(=O)(NCc1ccc2c(c1)OCO2)c1cnc[nH]1 | -0.43 | -0.65 | 0.017 | -1.2 | 2 | 13 | nt | nt
O=C(Nc1ccc(NC(=O)c2ccco2)nc1)c1cccnc1 | -0.22 | 0.61 | -3.8 | -0.46 | 1 | -10 | nt | nt
CCOC(=O)C1CCN(S(=O)(=O)c2cccc(-c3cn4cccc(C)c4n3)c2)CC1 | -3* | 2.3* | -0.0035 | -1.8 | -3 | 7 | -12 | -35
COC(=O)Cn1cnc2ccccc2c1=O | nt | nt | nt | 0.32 | nt | nt | nt | nt
CCN(CC)c1ccc2cc(NC(=O)CCC(=O)O)c(=O)oc2c1 | -1.6* | 289* | -7.7* | -0.41 | -7 | 53* | 1953* | 1754*
FC(F)(F)c1cc(-c2ccco2)nc(N2CCN(c3ccccc3)CC2)n1 | nt | nt | nt | 1.3 | nt | nt | nt | nt
CCn1c(SCC(=O)Nc2cc(C)on2)nnc1-c1ccc(S(=O)(=O)N2CCN(C)CC2)cc1 | nt | nt | nt | 0.19 | nt | nt | nt | nt
CCN1C(=O)c2cccc3c(S(=O)(=O)Nc4ccc(OC)cc4OC)ccc1c23 | -1.3 | 5.3* | -1 | -1.6 | 5 | 8 | -17 | -18
O=C(CSc1nnc(Cc2cccs2)n1C1CCCCC1)N1CCCc2ccccc21 | -2.2* | 3* | -0.09 | 2.2* | 12 | 14 | -8.9 | -21
SMILES | M1 antag | M1 ag | D1 allo mod | hDAT+cocaine | Jurkat viability | HEK293 NFkB inh | M1 ag confirm | M4 ag counter
Cc1ccc(N=c2ssnc2Cl)cc1 | nt | nt | nt | 0.7 | nt | nt | nt | nt
Cc1cc(-c2cccnc2)c(C#N)c(SCc2cccc(F)c2)n1 | nt | nt | nt | -0.3 | nt | nt | nt | nt
Cc1cccc(N2CCN(C(=O)C3CCN(S(=O)(=O)c4cccc5nsnc45)CC3)CC2C)c1 (stereo not drawn) | -2 | 16* | 0.069 | -0.97 | 2 | -1 | -33* | -88
CCC(C)NC(=O)C(Cc1ccccc1)NS(=O)(=O)c1cccc2nsnc12 (stereo not drawn) | -2 | 0.0097 | -1.5 | -0.23 | 2 | 27 | nt | nt
N#Cc1c(NC(=O)CSc2nnnn2C2CCCC2)sc2c1CCCC2 | -0.13 | -0.23 | -0.038 | -0.016 | -6 | 6 | nt | nt
COc1ccc(NC2CS(=O)(=O)CC2OC(=O)c2ccc(F)cc2)cc1 (stereo not drawn) | -0.48 | 0.43 | -0.39 | 0.0068 | 1 | 23 | nt | nt
CC(C)C(=O)Nc1cccc(C(=O)N2CCCCC2C)c1 (stereo not drawn) | nt | nt | nt | -0.029 | nt | nt | nt | nt
Nc1c(C(=O)NCC2CCCO2)c2nc3ccccc3nc2n1-c1ccccc1 (stereo not drawn) | -2.7 | 11* | -1.6 | 0.45 | -2 | 20 | ? | -70
CC(C)CCNC(=O)C1CCN(c2nnc(-n3cccc3)s2)CC1 | nt | nt | nt | 1.6 | nt | nt | nt | nt
Cc1cccc(OCc2nnc(NC(=O)c3cccs3)s2)c1 | nt | nt | nt | -1.1 | nt | nt | nt | nt
COc1ccccc1OCC(=O)c1[nH]c(C)c(C(C)=O)c1C | -1.4 | 8.6* | -0.12 | 1.2 | 26 | 26 | 4.5 | -6.8
Cc1[nH]nc2c1C1(CCN(C(=O)c3ccccc3)CC1)C(C#N)=C(N)O2 | 0.16 | 23* | -0.016 | -0.099 | -2 | 16 | -12 | -29
CCN(CC)S(=O)(=O)c1ccc(S(=O)(=O)Nc2ccc(C(=O)N3CCCC3)cc2)cc1 | 0.88 | 2.2* | -0.023 | -0.15 | 8 | 1 | -9.5 | -30

Source: PubChem
